Experimental data as given in ChEMBL document CHEMBL1136753, “Optimization of 2-phenylaminoimidazo[4,5-h]isoquinolin-9-ones: orally active inhibitors of lck kinase” (J Med Chem, 2003).

Legend:
[1] = target: Tyrosine-protein kinase Lck (Homo sapiens, UniProt P06239); experiment: Inhibition of p56 Lck tyrosine kinase
Jurkat = experiment: Inhibition of Calcium release in jurkat cells; assay type: functional, cell-based; conditions: Homo sapiens
Summary of the method: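 Jurkat cells loaded with Fluo-3, washed in HBSS with 1 mM CaCl₂, 1 mM MgCl₂, 10 mM HEPES, 2 mM probenecid, 1% FBS, pH 7.4. Final 3 × 10⁵ cells/mL. Compound added for 15 min at room temperature, then anti-CD3 (clone X35, final 0.25 µg/mL). FLIPR fluorescence followed for 13 min. Peak minus baseline plotted against concentration gives EC₅₀. Mean of two or more experiments in duplicate ± SD.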

Homo sapiens = species on record: Homo sapiens; experiment: Inhibition of IL-2 production in human whole blood; assay type: functional
tissue or blood = assay type: functional, tissue-based; conditions: Homo sapiens

Chain of Tyrosine-protein kinase Lck (P06239 whole entry): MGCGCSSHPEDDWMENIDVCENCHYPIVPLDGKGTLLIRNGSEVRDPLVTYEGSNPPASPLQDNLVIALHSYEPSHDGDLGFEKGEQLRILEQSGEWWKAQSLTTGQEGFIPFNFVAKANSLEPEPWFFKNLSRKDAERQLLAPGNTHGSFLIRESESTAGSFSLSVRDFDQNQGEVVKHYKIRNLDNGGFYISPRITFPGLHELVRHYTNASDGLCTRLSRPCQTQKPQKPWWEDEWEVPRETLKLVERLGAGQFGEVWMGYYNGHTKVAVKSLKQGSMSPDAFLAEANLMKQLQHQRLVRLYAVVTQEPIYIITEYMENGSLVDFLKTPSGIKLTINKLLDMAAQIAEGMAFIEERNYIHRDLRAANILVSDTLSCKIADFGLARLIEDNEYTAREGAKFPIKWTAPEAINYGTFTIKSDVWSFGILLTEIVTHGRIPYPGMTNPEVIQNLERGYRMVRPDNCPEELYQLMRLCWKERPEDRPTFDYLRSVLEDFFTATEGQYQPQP

SMILES: CCn1c(Nc2c(Cl)cccc2Cl)nc2ccc3c(C)c(C)nc(O)c3c21
- IC50 [1]: > 2.5 µM

SMILES: COC(=O)/C=C/c1nc(O)c2c(ccc3nc(Nc4c(Cl)cccc4Cl)n(C)c32)c1C
- IC50 [1]: 0.086 µM
- EC50 (Jurkat): 0.07 µM

SMILES: Cc1c(CO)nc(O)c2c1ccc1nc(Nc3c(Cl)cccc3Cl)n(C)c12
- IC50 [1]: 0.77 µM
- EC50 (Jurkat): 0.24 µM

SMILES: Cc1nc(O)c2c(ccc3nc(Nc4c(Cl)cccc4Cl)n(C)c32)c1CCO
- IC50 [1]: 0.027 µM
- EC50 (Jurkat): 0.09 µM

SMILES: Cc1nc(O)c2c(ccc3nc(Nc4c(Cl)cccc4Cl)n(C)c32)c1CCC(=O)N1CCOCC1
- IC50 [1]: 0.12 µM
- EC50 (Jurkat): 0.27 µM

SMILES: C=Cc1nc(O)c2c(ccc3nc(Nc4c(Cl)cccc4Cl)n(C)c32)c1C
- IC50 [1]: 0.045 µM
- EC50 (Homo sapiens): 12 µM
- EC50 (Jurkat): 0.02 µM
- EC50 (tissue or blood): 0.9 µM

SMILES: Cc1nc(O)c2c(ccc3[nH]c(Nc4c(Cl)cccc4Cl)nc32)c1C
- IC50 [1]: 0.11 µM
- EC50 (Jurkat): 0.18 µM

SMILES: C=CC(O)c1nc(O)c2c(ccc3nc(Nc4c(Cl)cccc4Cl)n(C)c32)c1C (stereo not given)
- IC50 [1]: 0.57 µM
- EC50 (Jurkat): 1.3 µM

SMILES: Cc1nc(O)c2c(ccc3nc(Nc4c(Cl)cccc4Cl)n(C)c32)c1CC(=O)N1CCCC1
- IC50 [1]: 0.74 µM
- EC50 (Jurkat): 0.27 µM

SMILES: Cc1c(/C=C/CN(C)Cc2ccccc2)nc(O)c2c1ccc1nc(Nc3c(Cl)cccc3Cl)n(C)c12
- IC50 [1]: 0.01 µM
- EC50 (Jurkat): 0.2 µM

SMILES: Cc1nc(O)c2c(ccc3nc(Nc4c(Cl)cccc4Cl)n(C)c32)c1C
- IC50 [1]: 0.023 µM
- EC50 (Homo sapiens): 1.1 µM
- EC50 (Jurkat): 0.13 µM

SMILES: COc1ccc(CNCc2cc3c(C)c(C)nc(O)c3c3c2nc(Nc2c(Cl)cccc2Cl)n3C)cc1
- IC50 [1]: 0.18 µM
- EC50 (Jurkat): 0.5 µM

SMILES: CCNC/C=C/c1nc(O)c2c(ccc3nc(Nc4c(Cl)cccc4Cl)n(C)c32)c1C
- IC50 [1]: 0.002 µM
- EC50 (Jurkat): 0.009 µM

SMILES: Cc1nc(O)c2c(ccc3c2nc(Nc2c(Cl)cccc2Cl)n3C)c1C
- IC50 [1]: > 2 µM

SMILES: CCNC(=O)Cc1c(C)nc(O)c2c1ccc1nc(Nc3c(Cl)cccc3Cl)n(C)c12
- IC50 [1]: 0.46 µM
- EC50 (Jurkat): 0.6 µM

SMILES: COC(=O)c1c(C)nc(O)c2c1ccc1nc(Nc3c(Cl)cccc3Cl)n(C)c12
- IC50 [1]: 0.087 µM
- EC50 (Jurkat): 0.09 µM

SMILES: Cc1nc(O)c2c(cc(CNCCO)c3nc(Nc4c(Cl)cccc4Cl)n(C)c32)c1C
- IC50 [1]: 0.026 µM
- EC50 (Jurkat): 0.12 µM
